The text below walks through data of ChEMBL document CHEMBL3244004, “Potential antitumor agents. 27. Quantitative structure--antileukemic (L1210) activity relationships for the omega-[4-(9-acridinylamino)phenyl]alkanoic acids” (J Med Chem, 1978).

One series deals with Mus musculus. In words: Toxicity in ip dosed C3H/DBA2F1 hybrid mouse allografted with mouse L1210 cells administered for 5 days measured up to 8 days. The series is classed as organism-based. As to conditions: in vivo. The method in brief: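 C3H/DBA2 F1 hybrid mice (18.5–22.5 g) bearing ip 10^5 L1210 cells were dosed ip once daily for 5 days, starting 24 h after inoculation, at 0.2 mL per dose. Doses were spaced 0.05 log units apart. Deaths before day 8 were taken as drug toxicity, and the dose lethal to 10% of animals (LD10) was derived.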

Series [1] in a line: Logarithmic function of the retardation factor value of compound by reverse phase chromatography analysis. The class given is physicochemical. The method in brief: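 Lipophilic-hydrophilic balance read by reversed-phase TLC, using a system described in an earlier report. R_m is calculated as log(1/R_f − 1). Each quoted figure is the mean of at least three determinations.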

In a further series the test system is L1210. In words: Antitumor activity against mouse L1210 cells allografted in C3H/DBA2F1 hybrid mouse assessed as maximum increase of host life span administered as ip for 5 days relative to control. The class given is functional. In short, it runs like this:
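Mice (C3H/DBA2 F1 hybrid, 18.5–22.5 g; six per dose level) were inoculated ip with 10^5 L1210 cells. Ip treatment ran once daily on days 1–5, starting 24 h after inoculation, in 0.2 mL per dose. Doses were spaced 0.09 log units apart. ILS = T/C% − 100, significant if above 25%. Significant ILS values were regressed on log dose, and ILSmax was read at the LD10.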

Activity calls are given as the source filed them. No cut-off for these calls is given here.

The compound `CCCCCCS(=O)(=O)Nc1ccc(Nc2c3ccccc3nc3ccccc23)cc1.Cl` displayed an LD10 in the series on Mus musculus of 120 mg/kg. The Rm in series [1] turned out to be 0.75. Further, in the series on L1210, the ILSmax came to 35%.
Consider `Cl.O=C(O)CCCCCCCCc1ccc(Nc2c3ccccc3nc3ccccc23)cc1`, for which the LD10 in the series on Mus musculus was 100 mg/kg. Also, in series [1], the Rm amounted to 0.85. In the series on L1210, the ILSmax turned out to be 72% and the “log(ILSmax)” value stood at 1.86.
For `Cl.O=C(O)CCCCCCCCCc1ccc(Nc2c3ccccc3nc3ccccc23)cc1`, the LD10 with Mus musculus worked out at 75 mg/kg. Moreover, the Rm in series [1] came to 0.86. For the same compound, in the series on L1210, the ILSmax turned out to be 75% and the “log(ILSmax)” value was 1.88.
In the case of `Cl.O=C(O)CCCCCc1ccc(Nc2c3ccccc3nc3ccccc23)cc1`, the LD10 in the series with Mus musculus is 150 mg/kg. In series [1], this compound had a Rm of 0.75. Besides, in the series with L1210, the ILSmax was determined as 200% and the “log(ILSmax)” value came out at 2.3.
Consider `Cl.O=C(O)CCCc1ccc(Nc2c3ccccc3nc3ccccc23)cc1`, for which the LD10 with Mus musculus is 190 mg/kg. Further, the Rm in series [1] was found to be 0.59. Besides, in the series with L1210, the ILSmax is 213% and the “log(ILSmax)” value is 2.33.
`CCC(=O)Nc1ccc2c(Nc3ccc(NS(C)(=O)=O)cc3)c3ccccc3nc2c1`: the LD10 in the series with Mus musculus amounted to 55 mg/kg. The same compound returned a Rm in series [1] of 0.15. For the same compound, in the series on L1210, the ILSmax came to 119% and the “log(ILSmax)” value was 2.08.
As to `CC(=O)Nc1ccc2c(Nc3ccc(C(=O)O)cc3)c3ccccc3nc2c1.Cl`, the LD10 with Mus musculus is over 500 mg/kg. The compound also returned a Rm in series [1] of 0.15. Moreover, the ILSmax entry in the series with L1210 was “inactive”.
`CN(C)C(=O)CCCc1ccc(Nc2c3ccccc3nc3ccccc23)cc1.Cl` displayed an LD10 with Mus musculus of 52 mg/kg. For the same compound, the Rm in series [1] is reported as 0.68. In the series with L1210, the “log(ILSmax)” value is reported as under 1.3.
